Series [1] addresses Gamma-secretase. In words: Modulation of gamma-secretase activity in human H4 cells expressing APP695 assessed as increase in amyloid beta42 production after 20 to 24 hrs by liquid phase electrochemiluminescence assay. Format: cell-based. The method, boiled down:
(§1)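 Aβ-lowering assay in H4 APPΔ9 cells. Secreted Aβ isoforms (Aβ38, Aβ40, Aβ42) were quantified by liquid phase electrochemiluminescence (LPECL). Dose-response testing was capped at 100 μM to avoid micelle formation by the amphiphilic acids. EC50 values were derived from the curves, and the response at 100 μM was reported where EC50 could not be determined.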

Series [2] concerns H4. In words: Cytotoxicity against human H4 cells assessed as cell viability at 80 uM by MTS assay. In kind it is cell-based. The conditions noted are these: h4, 80 µM. An outline of the steps:
(§2)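 Viability of H4 APPΔ9 cells was read by a colorimetric cell proliferation assay based on bioreduction of MTS (Owen's reagent) to formazan.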
For orientation: Formazan colour is commonly taken as a measure of viable cells.

In series [3] the target is T1, Gamma-secretase (Homo sapiens) (UniProt Q96BI3+Q9NZ42+Q8WW43+P49768+Q92542+P49810). In words: Modulation of gamma-secretase activity in human H4 cells expressing APP695 assessed as increase in amyloid beta38 production at 100 uM after 20 to 24 hrs by liquid phase electrochemiluminescence assay. In kind it is cell-based. An outline of the steps: as §1
Series [4] deals with T1, Gamma-secretase (Homo sapiens). Description: Modulation of gamma-secretase activity in human H4 cells expressing APP695 assessed as increase in amyloid beta40 production at 100 uM after 20 to 24 hrs by liquid phase electrochemiluminescence assay. In kind it is cell-based. The method, boiled down: as §1
For series [5], the system named is H4. Description: Cytotoxicity against human H4 cells assessed as cell viability by MTS assay. In kind it is cell-based. An outline of the steps:
as §2

Series [6] addresses Gamma-secretase. In words: Modulation of gamma-secretase activity in human H4 cells expressing APP695 assessed as increase in amyloid beta40 production after 20 to 24 hrs by liquid phase electrochemiluminescence assay. Format: cell-based. The method, boiled down: as §1
The target of series [7] is Gamma-secretase. In words: Modulation of gamma-secretase activity in human H4 cells expressing APP695 assessed as increase in amyloid beta38 production after 20 to 24 hrs by liquid phase electrochemiluminescence assay. Format: cell-based. An outline of the steps: as §1
Series [8] is described as follows: Ratio of AUC in brain to AUC in plasma in APP Swedish mutant transgenic C57/BLg mouse at 10 mg/kg, po after 5 hrs. Conditions: in vivo.
The next series deals with Mus musculus. Description: Antialzheimer activity in APP Swedish mutant transgenic C57/BLg mouse assessed as change in amyloid beta42 level in brain at 10 mg/kg, po after 5 hrs. Set-up: dose 10 mg/kg. In kind it is functional, organism-based.
Series [9] in a line: Ratio of AUC in plasma to AUC in cerebrospinal fluid in rat. Conditions: in vivo. In kind it is ADME, CSF/Plasma.
In series [10] the test system is H4. In words: Cytotoxicity against human H4 cells assessed as cell viability at 160 uM by MTS assay. Format: cell-based. The conditions noted are these: h4, 160 µM. The method, boiled down:
as §2

Series [11] relates to H4. Description: Cytotoxicity against human H4 cells assessed as cell viability at 20 uM by MTS assay. In kind it is cell-based. The conditions noted are these: h4, 20 µM. The method, boiled down:
as §2

From ChEMBL document CHEMBL1811865, “NSAID-derived γ-secretase modulation requires an acidic moiety on the carbazole scaffold” (Bioorg Med Chem, 2011) come the findings set out here.

Active and inactive are the calls of the source. The rule behind the calls is not given here.

Turning to `CCCCCCCCn1c2ccccc2c2cc(C=O)c(OCC(=O)O)cc21`, the 50% inhibitory concentration (IC50) (in general, the concentration that gives 50% inhibition) on Gamma-secretase [1] stood at 32 µM. In the series with H4 [2], the Activity entry is “Toxic”. The outcome in [3] and in series [4] was inactive.
Consider `CCCCCCCCn1c2ccccc2c2ccc(Oc3ccccc3C(=O)O)cc21`, for which the IC50 at Gamma-secretase [1] is 38 µM; at Gamma-secretase [6] it was more than 80 µM. For the same molecule, the Activity result with H4 [5] is “Non-toxic”. For the same molecule, the concentration for a half-maximal effect (EC50) (in general, the concentration needed to bring the measured effect to its halfway point) on Gamma-secretase [7] was determined as 23 µM.
With `CCCCCCCCn1c2ccccc2c2ccc(OCC(=O)O)cc21`, the IC50 at Gamma-secretase [1] stood at 19 µM. For the same molecule, at Gamma-secretase [7], the EC50 came to 24 µM.
Turning to `CCCCCCCCn1c2ccccc2c2ccc(OCCNC=O)cc21`, on Gamma-secretase [1], the half-maximal inhibitory concentration (IC50) is more than 80 µM. In addition, the Activity result in the series on H4 [5] is listed as “Non-toxic”. Further, the result in series [3] and in [4] was inactive.
Take `CCCCCCCCn1c2ccccc2c2ccc(OC3=C(O)CNC3=O)cc21`: the concentration for half-maximal inhibition (IC50) at Gamma-secretase [1] came out at 28 µM; at Gamma-secretase [6] it was 72 µM. In addition, the Activity result in the series with H4 [5] is recorded as “Non-toxic”. Further, at Gamma-secretase [7], the concentration for a half-maximal effect (EC50) turned out to be 8 µM.
Consider `CCCCCCCCn1c2ccccc2c2ccc(OC3=C(O)C(Cc4ccccc4)N(Cc4ccc5c(c4)OCO5)C3=O)cc21` (configuration not stated), for which the 50% inhibitory concentration (IC50) at Gamma-secretase [1] worked out at 24 µM; at Gamma-secretase [6], 32 µM; at Gamma-secretase [7], 31 µM. In the series with H4 [2], the Activity entry is “Toxic”.
For `CCCCCCCCn1c2ccccc2c2ccc(OCC(=O)OCC(C)C)cc21`, the concentration for half-maximal inhibition (IC50) on Gamma-secretase [1] was more than 80 µM. In addition, the Activity entry in the series on H4 [5] is “Non-toxic”. Also, the result in [3] and in [4] was inactive.
`CCCCCCCCn1c2ccccc2c2ccc(OCC(=O)OCC)cc21`: the IC50 on Gamma-secretase [1] turned out to be 31 µM. The outcome in series [3] and in series [4] was inactive.
Regarding `CCCCCCCCn1c2ccccc2c2ccc(OCC(=O)OC)cc21`, the half-maximal inhibitory concentration (IC50) on Gamma-secretase [1] turned out to be 27 µM. For the same molecule, the Activity entry in the series with H4 [5] is “Non-toxic”. In addition, the result in series [3] and in series [4] was inactive.
In the case of `CCCCCCCCCCn1c2ccc(Cl)cc2c2ccc(C(C)C(=O)O)cc21` (configuration not stated), the “Ratio AUC” value in series [8] was less than 0.1. The outcome with Mus musculus was inactive.
For `CCCCCCCCn1c2ccccc2c2ccc(OCC#N)cc21`, the half-maximal inhibitory concentration (IC50) amounted to 252 µM on Gamma-secretase [1], 105 µM on Gamma-secretase [6] and 74 µM on Gamma-secretase [7].
Regarding `CCCCCCCCn1c2ccccc2c2ccc(O)cc21`, on Gamma-secretase [1], the IC50 was more than 80 µM. For the same molecule, the outcome in [3] and in [4] was inactive.
In the case of `CCCCCCCCn1c2ccc(Cl)cc2c2ccc(C(C)C(=O)OC)cc21` (configuration not stated), the EC50 on Gamma-secretase [1] was 15 µM. The result in series [3] and in series [4] was inactive.
Regarding `CCCCCCCCn1c2ccccc2c2ccc(OC(C)(C)C(=O)O)cc21`, the IC50 at Gamma-secretase [1] and on Gamma-secretase [6] was more than 40 µM throughout. Moreover, the Activity entry with H4 [2] is listed as “Toxic”. Also, on Gamma-secretase [7], the EC50 is more than 40 µM.
`CCCCCCCCn1c2ccccc2c2ccc(OCCN)cc21`: the concentration giving a half-maximal response (EC50) at Gamma-secretase [1] is more than 80 µM. For the same molecule, the Activity entry in the series with H4 [5] is recorded as “Non-toxic”. Besides, the half-maximal inhibitory concentration (IC50) at Gamma-secretase [6] and on Gamma-secretase [7] was more than 80 µM in each case.
As to `CCCCCCCCn1c2ccccc2c2ccc(OCc3nn[nH]n3)cc21`, the IC50 at Gamma-secretase [1] came out at 113 µM; at Gamma-secretase [6] it was 102 µM; at Gamma-secretase [7], 165 µM.
`CCCCCCCCn1c2ccccc2c2ccc(OCCS(=O)(=O)O)cc21`: the half-maximal inhibitory concentration (IC50) at Gamma-secretase [1] is more than 80 µM. The result in [3] and in [4] was inactive.
Consider `CC(C(=O)O)c1ccc(-c2ccccc2)c(F)c1` (configuration not stated) [FLURBIPROFEN], for which, in series [9], the “Ratio AUC” value was found to be 5.31.
Consider `CCCCCCCCn1c2ccc(Cl)cc2c2ccc(C(C)C(=O)O)cc21` (configuration not stated), for which the concentration for half-maximal inhibition (IC50) on Gamma-secretase [1] was 6.9 µM; on Gamma-secretase [6], more than 40 µM; on Gamma-secretase [7], 100 µM.
In the case of `CCCCCCCCn1c2ccccc2c2cc(C=O)c(OCC(=O)OC)cc21`, at Gamma-secretase [1], the IC50 came to 89 µM. Moreover, in the series on H4 [5], the Activity entry is “Non-toxic”. Also, the outcome in series [3] and in series [4] was inactive.
Turning to `CCCCCCCCn1c2ccc(Cl)cc2c2ccc(C(C)C(=O)OCC)cc21` (configuration not stated), the EC50 on Gamma-secretase [1] worked out at 21 µM. Besides, the result in series [3] and in series [4] was inactive.
In the case of `CCCCCCCCn1c2ccccc2c2ccc(OCCO)cc21`, at Gamma-secretase [1], the IC50 was more than 40 µM. The Activity result with H4 [5] was “Non-toxic”. Also, the result in series [3] and in series [4] was inactive.
As for `CCCCCCCCn1c2ccccc2c2ccc(OCC(=O)OC(C)(C)C)cc21`, on Gamma-secretase [1], the EC50 was 19 µM. The Activity entry with H4 [5] is on record as “Non-toxic”. For the same molecule, the outcome in series [3] and in series [4] was inactive.
As for `CCCCCCCCn1c2ccccc2c2ccc(OCCC(=O)O)cc21`, the IC50 on Gamma-secretase [1] and on Gamma-secretase [6] was more than 80 µM each time. In the series on H4 [5], the Activity result is listed as “Non-toxic”. Moreover, on Gamma-secretase [7], the concentration for a half-maximal effect (EC50) is more than 80 µM.
`CCCCCCCCn1c2ccccc2c2cc(CO)c(OCCO)cc21`: the half-maximal inhibitory concentration (IC50) on Gamma-secretase [1] amounted to 80 µM. Further, the outcome in series [3] and in series [4] was inactive.
`CCCCCCCCn1c2ccccc2c2ccc(OCC(=O)OC(C)C)cc21`: at Gamma-secretase [1], the EC50 was found to be 49 µM. Moreover, the outcome in series [3] and in series [4] was inactive.
As to `CCCCCCCCn1c2ccc(Cl)cc2c2ccc(C(C)CO)cc21` (configuration not stated), the half-maximal effective concentration (EC50) on Gamma-secretase [1] is 21 µM. For the same molecule, the Activity result in the series with H4 [2] is “Toxic”. Moreover, the result in series [3] and in [4] was inactive.
Regarding `CCCCCCCCn1c2ccccc2c2ccc(OCC(N)=O)cc21`, the IC50 on Gamma-secretase [1] is 104 µM. Moreover, the result in [3] and in series [4] was inactive. The Activity entry in the series with H4 [10] is listed as “Toxic”.
Turning to `CCCCCCCCn1c2ccc(Cl)cc2c2ccc(C(C)C(=O)OCc3ccccc3)cc21` (configuration not stated), the concentration for half-maximal inhibition (IC50) at Gamma-secretase [1] is more than 80 µM. Further, in the series with H4 [5], the Activity result is “Non-toxic”. Also, the result in series [3] and in series [4] was inactive.
Turning to `CCCCCCCCn1c2ccccc2c2ccc(OCCP(=O)(OCC)OCC)cc21`, the EC50 at Gamma-secretase [1] came out at 13 µM. In addition, the Activity entry in the series on H4 [2] is on record as “Toxic”. Moreover, the outcome in series [3] and in series [4] was inactive.
As for `CCCCCCCCn1c2ccc(Cl)cc2c2ccc(CC)cc21`, at Gamma-secretase [1], the EC50 was 50 µM. For the same molecule, the outcome in series [3] and in series [4] was inactive.
Turning to `CCCCCCCCn1c2ccccc2c2ccc(OCCN(C(=O)C(F)(F)F)C(=O)C(F)(F)F)cc21`, the IC50 at Gamma-secretase [1] was more than 80 µM. The Activity result in the series with H4 [5] is given as “Non-toxic”. Moreover, the outcome in [3] and in series [4] was inactive.
On to `CCCCCCCCn1c2ccccc2c2cc(CCC(=O)O)c(OCC(=O)O)cc21`, for which, on Gamma-secretase [1], the 50% inhibitory concentration (IC50) was more than 80 µM. Also, the outcome in series [3] and in series [4] was inactive.
In the case of `CCCCCCCCn1c2ccccc2c2ccc(OC3=C(O)COC3=O)cc21`, the concentration for half-maximal inhibition (IC50) was 37 µM at Gamma-secretase [1] and more than 80 µM on Gamma-secretase [6]. Besides, the Activity entry in the series with H4 [5] is listed as “Non-toxic”. For the same molecule, the concentration for a half-maximal effect (EC50) on Gamma-secretase [7] came to 21 µM.
As for `CCCCCCCCn1c2ccccc2c2ccc(OCC(O)C(F)(F)F)cc21` (configuration not stated), the EC50 on Gamma-secretase [1] is 12 µM. The result in series [3] and in [4] was inactive.
As for `CCCCCCCCn1c2ccc(Cl)cc2c2ccc(C(C)C(=O)NS(C)(=O)=O)cc21` (configuration not stated), the concentration for a half-maximal effect (EC50) at Gamma-secretase [1] came to 32 µM. The outcome in [3] and in series [4] was inactive.
As to `CCCCCCCCn1c2ccccc2c2ccc(OCCN(C)C)cc21`, the 50% effective concentration (EC50) on Gamma-secretase [1] was more than 10 µM. The outcome in series [3] and in [4] was inactive. Moreover, the Activity result in the series with H4 [11] is “Toxic”.
